Molecules are shown by their SMILES. Several values for one entry are separate records, joined by “and”; a condition that tells them apart may be missing. Equal entries are not always repeated.

Common to all, as to format: in vivo
Data set [1] deals with Genetic Absence Epilepsy Rat from Strasbourg (GAERS). The data set is described as follows: GAERS model, spontaneous spike-and-wave discharges. Conditions: 3 mg/kg oral; discharges increased progressively afterwards. The procedure, abridged:
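Adult male GAERS rats (4–8 months) had frontal and parietal cortical EEG recorded while freely moving. […] SWDs were counted over a 20-min baseline (−25 to −5 min) and in 20-min epochs from 10 to 130 min post-dose. Analysis: mixed-model repeated-measures ANOVA with Dunnett vs vehicle; ED50 from a variable-slope curve fit of overall rate as % baseline.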

The subject of data set [2] is CF‐1 mice. The data set is described as follows: Mouse fixed-speed rotarod test of minimal motor impairment. The following applies: 1 mg/kg i.p. In short, it runs like this:
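Mice were tested on a fixed-speed rotarod at 6 rpm immediately before 6 Hz stimulation at 32 or 44 mA. A mouse falling off 3 times within 1 min was scored impaired. The experimenter was blinded to treatment.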

For data set [3], the system named is CF‐1 mice, 6 Hz psychomotor seizure. The data set is described as follows: Mouse 6 Hz seizure test. The following applies: 1 mg/kg i.p., 0.25 h pretreatment.
The subject of data set [4] is amygdala kindled Wistar rats. The data set is described as follows: Amygdala kindled rat seizure model. The following applies: 16 mg/kg orally, 60 min prior to stimulation. In short, it runs like this: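 Male Wistar rats had electrodes implanted under isoflurane with carprofen (5 mg/kg s.c.). Each treatment ran over 2 days with a 2-day washout. Day 1: oral vehicle (0.5% methylcellulose), then stimulation 60 or 120 min later. […] Seizures were scored on the Racine scale (0–5), and amygdala and cortical EEG afterdischarge duration was analysed off-line. Statistics: Wilcoxon test (severity) and paired t test (afterdischarge) vs baseline.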

Take `CN1C(=O)CN=C(c2ccccc2)c2cc(Cl)ccc21` [Diazepam]: the “Effect on SWDs in the first epoch (10–30 min)” value in data set [1] was “rapid and almost complete elimination of SWDs”. The “Rotarod impairment (mice impaired/tested), 32 mA group” value in data set [2] (immediately prior to 6 Hz 32 mA stimulation) is 0/10. The “Rotarod impairment (mice impaired/tested), 44 mA group” value in data set [2] (immediately prior to 6 Hz 44 mA stimulation) was 0/10. For the same compound, in data set [3] (32 mA), the “Seizure protection 32 mA (mice protected/tested)” value is given as 10/10. In addition, the “Seizure protection 44 mA (mice protected/tested)” value in data set [3] (44 mA) was 3 of 10 and 3/10. For the same compound, in data set [4], the “Change in mean afterdischarge duration in the amygdala vs baseline” value is on record as −69%, the “Change in mean afterdischarge duration in the cortex vs baseline” value is recorded as −75% and the “Change in mean seizure severity score (Racine scale) vs baseline” value is −3.7.

For the origin of these results see PMC12169410 (Epilepsia, 2025).
